# ChEMBL document CHEMBL1649090, “Discovery of (7R)-14-cyclohexyl-7-{[2-(dimethylamino)ethyl](methyl) amino}-7,8-dihydro-6H-indolo[1,2-e][1,5]benzoxazocine-11-carboxylic acid (MK-3281), a potent and orally bioavailable finger-loop inhibitor of the hepatitis C virus NS5B polymerase” (J Med Chem, 2011)
# Activity calls are given as the source filed them. The calls are words filed in the database; no cut-off is given here.
# Tests used:
# [1] = Drug level in Sprague-Dawley rat liver at 3 mg/kg, po after 6 hrs; type: ADME, organism-based; set-up: dose 3 mg/kg, route oral; conditions: read-out: Drug uptake
# Method in brief: (§1)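 Sprague-Dawley rats (n = 3) received the compound as its TFA salt in DMSO/PEG400/water 20%/60%/20%, as a single iv dose of 3 mg/kg or a single oral dose of 3 mg/kg. Liver tissue and plasma concentrations were measured 6 h after the oral dose.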
# [2] = Intrinsic clearance in dog liver microsomes assessed per mg of protein; type: ADME, Canis lupus familiaris, Microsome
# [3] = Ratio of drug level in liver to plasma in Sprague-Dawley rat liver at 3 mg/kg, po after 6 hrs; type: ADME, organism-based; set-up: dose 3 mg/kg, route oral; method in brief: as §1
# [4] = Terminal half life in Sprague-Dawley rat at 3 mg/kg, iv and 3 mg/kg, po; type: ADME, organism-based; conditions: in vivo
# Method in brief: (§2)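 Single-dose PK of the bis-HCl salt, n = 3 per species (dog po n = 2). Intravenous doses: rat 3, dog 1, rhesus 2 mg/kg, in DMSO/PEG400/water 20%/60%/20%. Oral doses: rat 3, dog 2, rhesus 4 mg/kg, in PEG400 for rat and dog and PEG400/water 70%/30% for rhesus.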
# [5] = Volume of distribution at steady state in rhesus monkey at 2 mg/kg, iv and 4 mg/kg, po; type: ADME, organism-based, Macaca mulatta; conditions: in vivo, read-out: Vdss
# Method in brief: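 Single iv and single oral doses, given as the bis-HCl salt, in rat, dog and rhesus, n = 3 per species (dog oral n = 2). The iv vehicle was DMSO/PEG400/water 20%/60%/20%. Oral vehicle was PEG400 for rat and dog and PEG400/water 70%/30% for rhesus. Values are mean ± SD.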
# [6] = AUC in rhesus monkey at 4 mg/kg, po; type: ADME, organism-based, Macaca mulatta; set-up: dose 4 mg/kg, route oral; conditions: plasma; method in brief: as §2
# [7] = Plasma protein binding in dog; type: ADME, cell-free, Canis lupus familiaris; conditions: read-out: PPB (converted)
# [8] = target: T1, Nuclear receptor subfamily 1 group I member 2 (Homo sapiens, UniProt O75469); experiment: Inhibition of PXR activation up to 50 uM
# T1 sequence (O75469 whole entry): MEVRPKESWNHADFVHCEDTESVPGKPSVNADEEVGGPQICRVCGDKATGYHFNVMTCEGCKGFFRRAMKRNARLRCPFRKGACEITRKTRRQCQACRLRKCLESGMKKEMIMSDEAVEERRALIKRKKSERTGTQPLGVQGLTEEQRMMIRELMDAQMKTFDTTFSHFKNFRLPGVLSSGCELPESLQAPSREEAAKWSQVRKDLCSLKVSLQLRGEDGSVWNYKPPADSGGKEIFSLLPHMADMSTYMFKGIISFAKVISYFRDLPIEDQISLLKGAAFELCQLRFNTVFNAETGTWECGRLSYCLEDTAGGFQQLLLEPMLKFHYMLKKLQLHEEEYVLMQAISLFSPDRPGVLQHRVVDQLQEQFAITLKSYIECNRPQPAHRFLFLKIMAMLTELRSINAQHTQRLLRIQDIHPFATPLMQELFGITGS
# [9] = target: Protein kinase C alpha type (Homo sapiens, UniProt P17252); experiment: Inhibition of PKCalpha
# [10] = target: T2, DNA polymerase alpha catalytic subunit (Homo sapiens) (UniProt P09884); experiment: Inhibition of human DNA polymerase alpha up to 50 uM
# T2 sequence (whole entry): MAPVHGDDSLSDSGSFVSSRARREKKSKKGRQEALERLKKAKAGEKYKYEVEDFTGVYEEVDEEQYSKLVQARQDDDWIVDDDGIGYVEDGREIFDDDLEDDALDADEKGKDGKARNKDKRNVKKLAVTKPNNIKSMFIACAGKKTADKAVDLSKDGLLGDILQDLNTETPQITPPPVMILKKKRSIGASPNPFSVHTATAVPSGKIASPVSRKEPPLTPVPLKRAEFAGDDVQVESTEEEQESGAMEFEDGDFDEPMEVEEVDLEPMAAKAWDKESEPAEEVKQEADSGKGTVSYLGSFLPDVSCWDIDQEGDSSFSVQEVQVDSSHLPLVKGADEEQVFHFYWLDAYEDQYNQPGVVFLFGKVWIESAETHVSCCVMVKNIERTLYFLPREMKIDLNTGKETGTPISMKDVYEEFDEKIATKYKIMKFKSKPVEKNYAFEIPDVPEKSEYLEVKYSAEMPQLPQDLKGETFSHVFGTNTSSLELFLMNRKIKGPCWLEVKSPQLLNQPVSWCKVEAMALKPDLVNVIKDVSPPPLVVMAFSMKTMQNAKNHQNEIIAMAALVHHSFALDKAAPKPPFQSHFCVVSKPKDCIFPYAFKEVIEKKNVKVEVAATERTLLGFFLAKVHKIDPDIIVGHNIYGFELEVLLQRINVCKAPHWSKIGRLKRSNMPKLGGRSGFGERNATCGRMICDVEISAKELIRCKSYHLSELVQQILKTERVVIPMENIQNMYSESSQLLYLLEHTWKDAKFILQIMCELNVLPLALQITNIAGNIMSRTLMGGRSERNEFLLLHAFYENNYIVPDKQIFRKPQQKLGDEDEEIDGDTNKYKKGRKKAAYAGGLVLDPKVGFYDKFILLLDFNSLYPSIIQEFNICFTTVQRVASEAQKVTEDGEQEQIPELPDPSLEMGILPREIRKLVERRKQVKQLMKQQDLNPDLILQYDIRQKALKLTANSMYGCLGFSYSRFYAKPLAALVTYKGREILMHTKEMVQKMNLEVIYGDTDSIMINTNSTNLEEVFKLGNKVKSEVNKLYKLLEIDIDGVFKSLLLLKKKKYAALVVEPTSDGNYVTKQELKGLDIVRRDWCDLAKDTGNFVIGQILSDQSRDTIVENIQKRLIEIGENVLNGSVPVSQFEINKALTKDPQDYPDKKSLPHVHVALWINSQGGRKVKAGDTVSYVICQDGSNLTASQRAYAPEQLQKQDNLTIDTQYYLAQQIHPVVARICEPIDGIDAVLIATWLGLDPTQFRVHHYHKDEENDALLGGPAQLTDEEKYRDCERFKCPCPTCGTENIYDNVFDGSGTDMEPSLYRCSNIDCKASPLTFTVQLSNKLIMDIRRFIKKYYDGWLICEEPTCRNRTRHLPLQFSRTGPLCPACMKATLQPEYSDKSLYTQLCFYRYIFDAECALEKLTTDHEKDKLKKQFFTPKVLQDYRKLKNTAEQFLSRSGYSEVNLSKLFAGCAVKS
# [11] = target: DNA polymerase beta (Homo sapiens) (UniProt P06746); experiment: Inhibition of human DNA polymerase beta up to 50 uM
# Homo sapiens = organism: Homo sapiens; experiment: Inhibition of human DNA polymerase gamma up to 50 uM
# [12] = Plasma concentration in SCID mouse at 50 mg/kg, ip bid for 5 days measured 12 hrs after last post dose; type: ADME, organism-based; set-up: dose 50 mg/kg, route intraperitoneal
# Method in brief: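 SCID mice (n = 3) were given 50 mg/kg by intraperitoneal injection twice daily for five consecutive days. Plasma compound level was measured 12 h after the last dose.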
# [13] = Plasma concentration in HCV1b infected humanized uPA+/+-SCID mouse at 10 mg/kg, ip bid for 4 days measured 12 hrs after last post dose; type: ADME, organism-based; set-up: dose 10 mg/kg, route intraperitoneal
# Method in brief: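 Three humanized uPA+/+-SCID mice infected with genotype 1b HCV received 10 or 50 mg/kg ip twice daily for 4 days, in PEG400/water 30%/70%. Trough plasma concentration was taken 12 h after the last dose.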
smiles,measurement,setting,value
CN(C)CCN(C)[C@H]1COc2ccccc2-c2c(C3CCCCC3)c3ccc(C(=O)O)cc3n2C1 [MK-3281],concentration at 6 h,[1],420 nM
same,microsomal CLint,[2],3 µL/min/mg
same,Kp at 6 h,[3],5
same,half-life,[4],3.4 h
same,Vd,[5],2.2 L/kg
same,AUC,[6],7.4 µM·h
same,fraction unbound,[7],0.027
same,inhibition (INH),[8],Not Active
same,IC50,[9],59 µM
same,inhibition,[10],inactive
same,inhibition,[11],inactive
same,inhibition,Homo sapiens,inactive
same,concentration at 12 h,[12],3600 nM
same,concentration at 12 h,[13],670 nM
